Reference: ChEMBL document CHEMBL1144223, “Design, synthesis, and docking studies of novel benzopyrone derivatives as H(1)-antihistaminic agents” (Bioorg Med Chem, 2008)
Counter-ions that a name gives are not always drawn.

How the values were obtained:
Assay type in all cases: functional, tissue-based
[1] = molecular target: Histamine H1 receptor (Cavia porcellus) (UniProt P31389); assay: Antagonist activity at histamine H1 receptor in guinea pig ileum assessed as inhibition of histamine-induced contractions at 0.5 mg/ml relative to control
Sequence of Histamine H1 receptor (Cavia porcellus) (P31389 whole entry): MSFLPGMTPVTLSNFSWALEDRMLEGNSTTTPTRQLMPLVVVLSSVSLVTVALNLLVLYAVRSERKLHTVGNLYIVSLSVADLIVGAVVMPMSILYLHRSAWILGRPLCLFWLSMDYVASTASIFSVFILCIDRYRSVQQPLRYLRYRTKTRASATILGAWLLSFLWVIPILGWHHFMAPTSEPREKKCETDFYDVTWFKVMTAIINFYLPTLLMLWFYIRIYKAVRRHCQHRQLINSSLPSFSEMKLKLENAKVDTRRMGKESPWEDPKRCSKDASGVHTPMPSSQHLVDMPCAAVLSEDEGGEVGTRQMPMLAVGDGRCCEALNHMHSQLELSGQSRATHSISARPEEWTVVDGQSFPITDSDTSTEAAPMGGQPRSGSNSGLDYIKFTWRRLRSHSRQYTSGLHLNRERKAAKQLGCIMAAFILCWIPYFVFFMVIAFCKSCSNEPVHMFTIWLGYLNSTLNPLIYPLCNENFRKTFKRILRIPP
Summary of the method: (§1)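 Isolated ileum from male guinea pigs (250–400 g), killed by a blow to the skull and cervical dislocation. Segments 2–3 cm long were tied to an aerating tube and an isotonic transducer. Cumulative histamine diphosphate was added every 2 min, from the threshold concentration up to the maximal response. Contraction height was expressed as % of the maximum with saline. EC50 and Emax were compared with saline (Student's t-test, n = 5 strips, mean ± SEM).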

[2] = molecular target: Histamine H1 receptor (Cavia porcellus) (UniProt P31389); assay: Antagonist activity at histamine H1 receptor in guinea pig ileum assessed as inhibition of histamine-induced contractions at 1.0 mg/ml relative to control; summary of the method: as §1
[3] = molecular target: T1, Histamine H1 receptor (Cavia porcellus, UniProt P31389); assay: Antagonist activity at histamine H1 receptor in guinea pig ileum assessed as inhibition of histamine-induced contractions at 0.5 mg/ml; summary of the method: as §1
T1 sequence (P31389 whole entry): as above

[4] = molecular target: Histamine H1 receptor (Cavia porcellus) (UniProt P31389); assay: Antagonist activity at histamine H1 receptor in guinea pig ileum assessed as inhibition of histamine-induced contractions at 0.1 mg/ml relative to control; summary of the method: as §1
[5] = molecular target: T1, Histamine H1 receptor; assay: Antagonist activity at histamine H1 receptor in guinea pig ileum assessed as inhibition of histamine-induced contractions at 0.1 mg/ml; summary of the method: as §1
[6] = molecular target: T1, Histamine H1 receptor; assay: Antagonist activity at histamine H1 receptor in guinea pig ileum assessed as inhibition of histamine-induced contractions at 1.0 mg/ml; summary of the method: as §1
[7] = molecular target: T1, Histamine H1 receptor; assay: Antagonist activity at histamine H1 receptor in guinea pig ileum assessed as inhibition of histamine-induced contractions at 5 ug/ml; summary of the method: as §1
[8] = molecular target: Histamine H1 receptor (Cavia porcellus) (UniProt P31389); assay: Antagonist activity at histamine H1 receptor in guinea pig ileum assessed as inhibition of histamine-induced contractions at 5 ug/ml relative to control; summary of the method: as §1

Emax [1] | Emax [2] | EC50 [3] | Emax [4] | EC50 [5] | EC50 [6] | EC50 [7] | Emax [8] | Structure (SMILES)
98% | 54% | 0.0181 µM | 100% | 0.0174 µM | 0.0244 µM | – | – | Cc1cc(=O)oc2ccc(OCC(O)CN3CCN(C)CC3)cc12 (centres undefined)
94% | 60% | 0.0158 µM | 100% | 0.0148 µM | 0.0235 µM | – | – | O=c1cc(-c2ccccc2)c2ccc(OCC(O)CN3CCCCC3)cc2o1 (centres undefined)
95% | 60% | 0.0174 µM | 100% | 0.0161 µM | 0.0242 µM | – | – | CCN(CC)CC(O)COc1ccc2c(-c3ccccc3)cc(=O)oc2c1 (centres undefined)
95% | 58% | 0.0163 µM | 100% | 0.0144 µM | 0.0218 µM | – | – | O=c1cc(-c2ccccc2)c2ccc(OCC(O)CN3CCOCC3)cc2o1 (centres undefined)
94% | 54% | 0.0138 µM | 100% | 0.0118 µM | 0.0182 µM | – | – | O=c1cc(-c2ccccc2)c2ccc(OCC(O)CN3CCN(c4ccccc4)CC3)cc2o1 (centres undefined)
96% | 58% | 0.0146 µM | 100% | 0.0137 µM | 0.02 µM | – | – | COc1ccccc1N1CCN(CC(O)COc2ccc3oc(=O)cc(C)c3c2)CC1 (centres undefined)
96% | 52% | 0.0127 µM | 100% | 0.0117 µM | 0.0183 µM | – | – | COc1ccccc1N1CCN(CC(O)COc2ccc3c(-c4ccccc4)cc(=O)oc3c2)CC1 (centres undefined)
96% | 58% | 0.0196 µM | 100% | 0.017 µM | 0.0278 µM | – | – | CCN(CC)CC(O)COc1ccc2oc(=O)cc(C)c2c1 (centres undefined)
100% | 53% | 0.0178 µM | 100% | 0.0158 µM | 0.0241 µM | – | – | CCCNCC(O)COc1ccc2c(-c3ccccc3)cc(=O)oc2c1 (centres undefined)
– | – | – | – | – | – | 0.0191 µM | 78% | CN(C)CCC(c1ccccc1)c1ccccn1 (centres undefined) [PHENIRAMINE MALEATE]
100% | 53% | 0.0166 µM | 100% | 0.0152 µM | 0.0226 µM | – | – | O=c1cc(-c2ccccc2)c2ccc(OCC(O)CN3CCNCC3)cc2o1 (centres undefined)
98% | 55% | 0.0205 µM | 100% | 0.0173 µM | 0.0262 µM | – | – | Cc1cc(=O)oc2ccc(OCC(O)CN3CCCCC3)cc12 (centres undefined)
95% | 60% | 0.016 µM | 100% | 0.0132 µM | 0.0215 µM | – | – | Cc1cc(=O)oc2ccc(OCC(O)CN3CCN(c4ccccc4)CC3)cc12 (centres undefined)
